# Laboratory results published in PubChem BioAssay AID2648 (Johns Hopkins Ion Channel Center, 2010).
# Among all 310,000 compounds or so, about 1,100 (0.35%) were called active. The sample holds actives, similar compounds and a random draw of the others, so the mix is not that of the screen.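 How the source made its calls: active means fluorescence ratio B-score, a plate-corrected score, at least three library SD, with initial intensity B-score within 5 SD; inactive means the rest.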
# Molecular target: Potassium voltage-gated channel subfamily KQT member 1 (Homo sapiens) (UniProt P51787)
# Sequence (P51787 whole entry, looked up): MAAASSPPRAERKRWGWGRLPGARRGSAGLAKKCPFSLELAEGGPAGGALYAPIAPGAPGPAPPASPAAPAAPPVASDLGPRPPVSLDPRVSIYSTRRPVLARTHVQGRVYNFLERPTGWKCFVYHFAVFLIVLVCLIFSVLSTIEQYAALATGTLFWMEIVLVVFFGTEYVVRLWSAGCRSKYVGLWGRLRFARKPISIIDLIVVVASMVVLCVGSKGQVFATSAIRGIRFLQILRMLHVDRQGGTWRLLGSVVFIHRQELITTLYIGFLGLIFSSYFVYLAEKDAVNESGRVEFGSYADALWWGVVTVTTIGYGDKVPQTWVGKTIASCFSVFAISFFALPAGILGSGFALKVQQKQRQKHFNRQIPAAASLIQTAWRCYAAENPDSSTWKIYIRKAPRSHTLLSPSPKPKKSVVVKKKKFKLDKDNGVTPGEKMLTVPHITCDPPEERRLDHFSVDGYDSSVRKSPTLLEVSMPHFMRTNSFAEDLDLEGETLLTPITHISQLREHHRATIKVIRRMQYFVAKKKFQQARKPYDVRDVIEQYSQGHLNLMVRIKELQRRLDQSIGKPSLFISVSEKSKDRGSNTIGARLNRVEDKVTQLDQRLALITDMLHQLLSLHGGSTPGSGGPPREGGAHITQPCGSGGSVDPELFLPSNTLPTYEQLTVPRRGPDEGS
# Experiment: human KCNQ1 current enhancers – cell-based, thallium flux, high-throughput, primary screen (AID 2648)
# Details: CHO-K1 KCNQ1, thallium flux FluxOR fluorescence, at 10 µM; stronger effect = higher value
# Summary of the method: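 Test system: CHO-K1 cells stably expressing KCNQ1 / Medium: assay buffer / Also added: depolarizing K+/Tl+ stimulus, K2SO4 and Tl2SO4 each 12.5 mM in 5x stock / Incubation: 90 min dye loading and 20 min compound exposure, both at room temperature / Signal: thallium influx via FluxOR fluorescence, kinetic imaging / Evaluation: B score of baseline-normalized fluorescence ratio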
row,Compound,B-score
1,Clc1cccc(N=C2NN=C(c3ccc4c(c3)OCCO4)CS2)c1,inactive
2,O=C1NC(c2cccc(Cl)c2)Nc2ccccc21 (stereo unspecified),inactive
3,O=C(NC1CCCCC1)c1ccc(-c2ccc(Cl)cc2)o1,inactive
4,COC(=O)c1sc(NC(=S)NC(=O)c2ccc(C)cc2)nc1C,18 (active)
5,CCN(CC)S(=O)(=O)c1ccc(Cl)c(NC(=O)c2ccncc2)c1,inactive
6,COc1ccc(C(=O)C2CCCN(C(=O)c3cnsn3)C2)c(C)c1 (stereo unspecified),inactive
7,CC(C)c1ccc2c(c1)c(SC(C)(C)C)c(CC(C)(C)C(=O)O)n2Cc1ccc(Cl)cc1,44 (active)
8,Cc1ccc2sc(N(CCN(C)C)C(=O)/C=C/c3cccs3)nc2c1C,inactive
9,Cc1ccc(O)c(NC(=S)NC(=O)COc2ccc(Br)cc2)c1,8 (active)
10,CC(CC(=O)Nc1ccccc1)n1ccnc1 (stereo unspecified),inactive
11,CCCCNC(=O)C1CCCNC1=O (stereo unspecified),inactive
12,O=C(N/N=C\c1cc2c(cc1Cl)OCO2)c1ccc(Br)s1,inactive
13,COc1cc2ccccc2cc1C(=O)N(CCN(C)C)c1nc2c(F)cccc2s1,inactive
14,Oc1ccc2ccccc2c1N=Nc1nccs1,21 (active)
15,C=CCn1c(Cn2nnc3ccccc32)nnc1SCC(=O)N/N=C/c1cc(Br)cc(OC)c1O,inactive
16,O=C1/C(=C\Nc2ccccc2)CCN1c1ncccn1,inactive
17,Oc1ccc(N=Nc2nccs2)c(O)c1,inactive
18,CCOc1ccc(C(c2c(C)[nH][nH]c2=O)c2c(C)[nH][nH]c2=O)cc1OCC,inactive

row,Compound,B-score
1,COc1ccc(NC(=O)C(=O)NCC(c2ccco2)N2CCc3ccccc3C2)cc1 (stereo unspecified),inactive
2,Cc1sc(NC(=O)C2=COCCO2)c(C#N)c1C,inactive
3,CCOC(=O)c1c(NC(=S)NC)sc2c1CCCC2,77 (active)
4,O=C1c2ccccc2NC(c2ccc(-c3cccc(Cl)c3)o2)N1O (stereo unspecified),10 (active)
5,COc1ccc(/C=C2\SC(=N)N(c3ccc(F)cc3)C2=O)cc1,inactive
6,O=S(=O)(ON(c1ccccc1)S(=O)(=O)c1ccccc1)c1ccccc1,inactive
7,CC(OC(=O)C1CC(=O)N(Cc2ccccc2)C1)C(=O)Nc1ccccc1[N+](=O)[O-] (stereo unspecified),inactive
8,CC(=O)c1c(C)[nH]c(C(=O)OCC(=O)Nc2sc3c(c2C#N)CCCC3)c1C,inactive
9,COC(=O)c1ccccc1NC(=O)C1CCN(S(=O)(=O)c2cc(OC)ccc2OC)CC1,inactive
10,O=C(c1cccs1)n1nc(NCc2ccccc2)nc1NCc1ccccc1,inactive
11,COc1cccc2cc(C(=O)NCc3ccc(C)cc3)c(=N)oc12,inactive
12,Cc1ccc(S(=O)(=O)N(CC(=O)NCCSC2CCCCC2)c2ccccc2F)cc1,inactive
13,CC(C)(C)c1ccc(Cn2nnc3c(=O)[nH]c(C4CCCN(C(=O)c5ccco5)C4)nc32)cc1 (stereo unspecified),inactive
14,O=C(COC(=O)c1ccccc1Br)Nc1nnc(-c2ccccc2)o1,inactive
15,CCc1ccc(NC(=O)C(=O)NNC(=O)c2cccs2)cc1,54 (active)
16,CN(CC(=O)Nc1ccccc1C(F)(F)F)C(=O)Cc1ccccc1F,inactive
17,COc1cccc2sc(N(CCCN(C)C)C(=O)C(c3ccccc3)c3ccccc3)nc12,inactive
18,CCc1ccc(Oc2coc3cc(O)ccc3c2=O)cc1,inactive
